Rows were chosen to be rich in hits. Some 3.8% of all compounds tested hit in one or more screens of this group.
KCNQ1 block: inhibitors of human KCNQ1 channel, primary screen, cell-based, thallium flux, high-throughput. Potassium voltage-gated channel subfamily KQT member 1 (Homo sapiens), P51787. CHO-K1 KCNQ1, FluxOR thallium flux fluorescence; hits give high values. B-score at 10 µM. 310,000 compounds, 1.3% hits;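 active means compounds whose thallium flux B-score, printed positive for inhibition, exceeds three library SD while starting fluorescence stays within three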;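 further: channel opened by potassium depolarization with thallium stimulus after 20 min compound exposure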
Target sequence (P51787 whole entry, looked up): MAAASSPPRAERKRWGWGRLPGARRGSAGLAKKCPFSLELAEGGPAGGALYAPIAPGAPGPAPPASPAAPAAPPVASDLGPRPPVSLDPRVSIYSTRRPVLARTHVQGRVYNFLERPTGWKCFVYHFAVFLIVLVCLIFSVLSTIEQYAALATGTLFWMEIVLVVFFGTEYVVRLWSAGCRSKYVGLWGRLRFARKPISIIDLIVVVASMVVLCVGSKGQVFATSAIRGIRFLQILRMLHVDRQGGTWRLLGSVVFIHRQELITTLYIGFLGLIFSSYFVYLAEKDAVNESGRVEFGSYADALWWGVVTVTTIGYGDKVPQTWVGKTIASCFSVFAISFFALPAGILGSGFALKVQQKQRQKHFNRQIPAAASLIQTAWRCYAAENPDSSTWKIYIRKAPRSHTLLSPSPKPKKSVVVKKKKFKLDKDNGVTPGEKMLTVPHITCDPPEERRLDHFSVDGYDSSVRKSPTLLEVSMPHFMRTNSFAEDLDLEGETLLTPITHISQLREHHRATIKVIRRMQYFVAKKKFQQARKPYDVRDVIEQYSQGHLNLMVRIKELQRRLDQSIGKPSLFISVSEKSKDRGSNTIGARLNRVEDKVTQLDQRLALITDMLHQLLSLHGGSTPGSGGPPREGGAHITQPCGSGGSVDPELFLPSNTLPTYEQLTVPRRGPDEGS
KCNQ1 act: potentiators or activators of KCNQ1 channel, primary screen, cell-based, thallium flux, high-throughput. CHO-K1 KCNQ1, thallium flux FluxOR fluorescence; hits give high values. 310,000 compounds, 0.35% hits. Potassium voltage-gated channel subfamily KQT member 1 (Homo sapiens), P51787. B-score at 10 µM. AID 2648, 2010;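 active means fluorescence ratio B-score, a plate-corrected score, at least three library SD, with initial intensity B-score within 5 SD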
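Assay system: CHO-K1 cells stably expressing KCNQ1. Medium: assay buffer for compound exposure, DMSO matched across wells. Timing: 37 °C overnight plating, 90-min dark dye load, 20-min compound pretreatment. Signal: kinetic FluxOR fluorescence, 10 s baseline plus 110 s post-stimulus.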
KCNK9 inh: KCNK9 potassium channel inhibitors, primary screen, HEK293 cells, thallium flux | Potassium channel subfamily K member 9 (Homo sapiens), Q9NPC2 | FluxOR thallium flux fluorescence; hits give low values | B-score at 10 µM | 310,000 compounds, 1.2% hits;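 active means ratio B-score over 3 SD below the library mean, with starting fluorescence within 5 SD of its mean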;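 further: negative B-score means less thallium flux so channel inhibition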
hERG protect: hERG rescue from dofetilide block, primary screen, cell-based, CHO-hERG, FluxOR thallium flux, dofetilide IC70; Voltage-gated inwardly rectifying potassium channel KCNH2 (Homo sapiens), Q12809; dofetilide IC70 present; activation (rescue from dofetilide block), less the hit threshold, % at 10 µM; 310,000 compounds, 0.51% hits;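 active means activation above the mean of controls blocked by dofetilide plus 5 SD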;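 further: thallium influx through hERG after potassium depolarization seen as dye fluorescence rise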
KCNK3 block: human KCNK3 channel inhibitors, primary screen, CHO cells, FluxOR thallium flux, B-score | Potassium channel subfamily K member 3 (Homo sapiens), O14649 | FluxOR fluorescence; hits give low values | B-score at 10 µM | 340,000 compounds, 0.84% hits | AID 602410, 2012;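 active means B-score under library mean minus 4 SD, starting fluorescence ratio at most library mean plus 5 SD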;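 further: more negative B-score means stronger inhibition of thallium flux through KCNK3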
Kir21 inh: inhibitors of mouse Kir2.1 inward-rectifier potassium channel. Inward rectifier potassium channel 2 (Mus musculus), P35561. HEK293-Kir2.1, FluxOR thallium flux fluorescence; hits give low values. B-score at 10 µM. 310,000 compounds, 0.85% hits. AID 1672, 2009;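 active means fluorescence ratio B-score at or below minus 3 SD of library scores, with starting-brightness B-score within 2 SD, cut at about -4.2 in these data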;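 further: channel flux triggered by added potassium and thallium sulfate stimulus; B-score of peak minus minimum fluorescence over baseline after thallium stimulus; more negative B-score means stronger Kir2.1 block with less thallium influx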
KCNK9 block conf: KCNK9 potassium channel inhibitors, confirmation, HEK293 cells, thallium flux, duplicate | shares compounds with KCNK9 inh | FluxOR thallium flux fluorescence | inhibition, % at 10 µM | 4,900 compounds, 43% hits | AID 492992, 2010;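 active means thallium signal inhibited by more than 5 SD of the compound-free buffer control wells, on both duplicate plates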;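 further: 0% = assay buffer control wells without compound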
Kir2-1 spec: mouse Kir2.1 channel inhibition, confirmation, selectivity assay for KCNK9 modulator project, cell-based, HEK293, thallium flux | shares compounds with KCNK9 inh | Kir2.1 cells, FluxOR thallium flux fluorescence | inhibition, % at 10 µM | 4,900 compounds, 4% hits;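 active means thallium signal drop more than 5 SD beyond the mean of the no-compound control wells, seen in both duplicate plates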;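 further: signal is fluorescence rise after thallium addition divided by baseline fluorescence; plate controls were assay buffer only for no effect and full block by chlorpromazine control for full effect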
KCNK9 uninduced: thallium flux in non-induced HEK293 cells, confirmation, counter-screen for KCNK9 inhibitor project, cell-based, second counter screen, non-induced KCNK9-HEK293; shares compounds with KCNK9 inh; FluxOR thallium flux; inhibition, % at 10 µM; 4,900 compounds, 40% hits; AID 492997, 2010;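 active means thallium signal drop beyond 5 SD of the untreated control mean, on both duplicate plates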;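 further: plate controls were buffer only IC0 wells for no effect and SID17386958 at its maximal inhibitory level for full effect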
* = called active by the depositor; i = inactive; nt = no result given.

SMILES	KCNQ1 block	KCNQ1 act	KCNK9 inh	hERG protect	KCNK3 block	Kir21 inh	KCNK9 block conf	Kir2-1 spec	KCNK9 uninduced
C=CCOc1cccc(C(=O)N2CCCC(Nc3ccc4c(c3)OCCO4)C2)c1 (stereo not drawn)	i	i	i	-9	i	0.19	i	i	i
C=CCCC1(C)C(=O)N(c2ccccc2)c2ccccc21 (stereo not drawn)	i	i	-8.9*	-8	i	-6*	42%*	i	39%*
CCc1ccc(CCC(=O)Nc2ccc(C(=O)O)cc2)o1	i	i	i	-2	i	0.02	nt	nt	nt
OCC[C@@H]1C[C@H](O)[C@@H](O)[C@]2(CCCc3ccccc3O2)O1	i	i	i	-6	i	-0.41	nt	nt	nt
COc1cc(OC)nc(Oc2cccc(C(F)(F)F)c2)n1	i	i	-10*	-7	i	0.18	48%*	i	38%*
COC(=O)c1c(C)oc(C)c1S(=O)(=O)NC(C)(C)C	i	i	i	-3	i	0.79	nt	nt	nt
CN(c1ccccc1)S(=O)(=O)c1cccc(NC(=O)C2=NN(c3ccccc3)C(=O)CC2)c1	nt	nt	nt	nt	i	nt	nt	nt	nt
COc1ccc(CN2CCN(c3ncnc4scc(-c5ccc(F)cc5)c34)CC2)cc1	i	i	i	-12	i	-0.53	nt	nt	nt
O=C(COCC(=O)Nc1cccc(C(F)(F)F)c1)Nc1cccc(C(F)(F)F)c1	i	i	i	-13	i	0.31	nt	nt	nt
C/C(=N\N1CCN(c2ccc(Cl)cc2)CC1)c1cccc([N+](=O)[O-])c1	i	i	-11*	-1	i	1.2	44%*	i	30%*
COc1cccc(CCc2nnc(CCC(=O)NCCC3CCCCO3)o2)c1 (stereo not drawn)	i	i	i	-3	i	0	nt	nt	nt
O=C(Nc1ccccc1-c1nnc(SCc2ccccc2Cl)o1)c1ccccc1	i	i	i	-8	i	0.77	i	i	i
COc1ccc(NC(=O)C/C(C)=N/NC(=O)c2ccco2)c([N+](=O)[O-])c1	i	i	i	-4	i	0.81	nt	nt	nt
O=C(CCSc1ccccc1)NC(=O)COC(=O)c1ccc(OC(F)F)cc1	i	i	i	-5	i	2.2	nt	nt	nt
Cc1cccnc1NC(=O)C1CCN(S(=O)(=O)c2c(C)noc2/C=C/c2ccco2)CC1	i	i	i	-11	i	0.24	i	i	i
O=C(COC(=O)c1ccc(Cl)cc1)NC(=O)NC1CCCC1	nt	nt	nt	nt	i	nt	nt	nt	nt
COc1cc(/C=N/OCC(=O)NC23CC4CC(CC(C4)C2)C3)ccc1OCc1ccccc1	i	i	i	-5	i	-1.1	i	i	26%*
Cc1cccc(-c2onc3ccc(C(=O)/C=C/N(C)C)cc23)c1	i	i	i	-2	i	-0.12	i	i	i
